Measurements taken from ChEMBL document CHEMBL2331331 (J Med Chem, 2013).

Key:
Raji = test: Cytotoxicity against human Raji cells assessed as growth inhibition after 72 hrs by MTT assay
SMMC-7721 = test: Cytotoxicity against human SMMC7721 cells assessed as growth inhibition after 72 hrs by MTT assay; details: SMMC-7721, 72 h
Mus musculus = test: Toxicity in NOD-SCID mouse xenografted with FLT3-ITD-positive human MV4-11 cells assessed as body weight loss at 1 to 10 mg/kg/day, po administered 18 days measured every 3 days for 18 days; type: organism-based; set-up: route oral; details: in vivo, 432 h
Procedure, shortened: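 NOD-SCID mice, 5–6 weeks old, received 100 μL of MV4-11 cells sc (1 × 10⁸/mL in serum-free medium). At 300–500 mm³ tumors, mice were grouped (six per group) and gavaged once daily for 18 days at 1, 3 or 10 mg/kg/d. Vehicle was 12.5% castor oil, 12.5% ethanol and 75% water. Body weights were tracked; tumors were measured every 3 d.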

HL-60 = test: Cytotoxicity against human HL60 cells assessed as growth inhibition after 72 hrs by MTT assay; details: HL-60, 72 h
[1] = biological target: T1, Receptor-type tyrosine-protein kinase FLT3 (Homo sapiens, UniProt P36888); test: Inhibition of FLT3 (unknown origin)
T1 sequence (P36888 whole entry): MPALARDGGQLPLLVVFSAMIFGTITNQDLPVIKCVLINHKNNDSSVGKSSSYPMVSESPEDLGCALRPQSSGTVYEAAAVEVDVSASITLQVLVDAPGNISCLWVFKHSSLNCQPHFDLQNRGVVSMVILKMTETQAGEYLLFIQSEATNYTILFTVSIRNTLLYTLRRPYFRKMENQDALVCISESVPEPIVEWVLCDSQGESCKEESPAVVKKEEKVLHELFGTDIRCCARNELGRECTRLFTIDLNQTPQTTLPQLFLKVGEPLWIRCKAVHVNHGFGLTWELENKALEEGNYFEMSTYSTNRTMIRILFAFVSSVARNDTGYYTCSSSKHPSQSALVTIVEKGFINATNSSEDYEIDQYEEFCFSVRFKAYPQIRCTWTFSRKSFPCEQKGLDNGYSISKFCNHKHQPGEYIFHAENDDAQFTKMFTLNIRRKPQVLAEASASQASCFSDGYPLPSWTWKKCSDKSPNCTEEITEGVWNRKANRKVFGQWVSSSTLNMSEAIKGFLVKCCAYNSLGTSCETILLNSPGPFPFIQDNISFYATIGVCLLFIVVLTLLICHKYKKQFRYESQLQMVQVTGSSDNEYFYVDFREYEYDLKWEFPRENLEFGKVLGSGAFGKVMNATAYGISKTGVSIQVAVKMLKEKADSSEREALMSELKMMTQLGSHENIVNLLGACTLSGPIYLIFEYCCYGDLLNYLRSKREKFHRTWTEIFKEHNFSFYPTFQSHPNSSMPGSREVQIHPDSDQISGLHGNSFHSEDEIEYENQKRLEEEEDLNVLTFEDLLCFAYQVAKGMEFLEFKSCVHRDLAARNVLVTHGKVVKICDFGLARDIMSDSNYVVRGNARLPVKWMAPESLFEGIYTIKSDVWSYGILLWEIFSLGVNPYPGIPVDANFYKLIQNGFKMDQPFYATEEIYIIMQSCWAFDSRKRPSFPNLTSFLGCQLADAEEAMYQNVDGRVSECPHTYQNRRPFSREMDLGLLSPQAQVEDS

[2] = biological target: T1, Receptor-type tyrosine-protein kinase FLT3; test: Inhibition of FLT3 in human MV4-11 cells assessed as inhibition of Erk1/2 phosphorylation after 20 hrs by Western blotting analysis; type: cell-based
[3] = biological target: Megakaryocyte-associated tyrosine-protein kinase (Homo sapiens, UniProt P42679); test: Inhibition of CTK (unknown origin)
[4] = biological target: Receptor tyrosine-protein kinase erbB-4 (Homo sapiens, UniProt Q15303); test: Inhibition of ERBB4 (unknown origin)
[5] = Inhibition of ERK (unknown origin); set-up: species or system Homo sapiens
MV4-11 [6] = test: Induction of apoptosis in human MV4-11 cells assessed as early apoptotic cells at 0.01 uM after 24 hrs by annexin V-FITC/propidium iodide staining-based FACS flow cytometric analysis (reference value: 1.61%); type: functional
MV4-11 [7] = test: Induction of apoptosis in human MV4-11 cells assessed as late apoptotic cells at 0.003 uM after 24 hrs by annexin V-FITC/propidium iodide staining-based FACS flow cytometric analysis (reference value: 4.28%); type: functional
[8] = biological target: Fibroblast growth factor receptor 2 (Homo sapiens, UniProt P21802); test: Inhibition of FGFR2 (unknown origin)
[9] = Cytotoxicity against human SK cells assessed as growth inhibition after 72 hrs by MTT assay
[10] = biological target: Serine/threonine-protein kinase Chk1 (Homo sapiens, UniProt O14757); test: Inhibition of CHEK1 (unknown origin)
MV4-11 [11] = test: Induction of apoptosis in human MV4-11 cells assessed as late apoptotic cells at 0.001 uM after 24 hrs by annexin V-FITC/propidium iodide staining-based FACS flow cytometric analysis (reference value: 4.28%); type: functional
[12] = biological target: Cyclin-dependent kinase 2 (Homo sapiens, UniProt P24941); test: Inhibition of CDK2 (unknown origin)
[13] = Oral bioavailability in Sprague-Dawley rat at 10 mg/kg/day; type: ADME, organism-based; details: in vivo
Procedure, shortened: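 Sprague-Dawley rats, five per group, were dosed orally at 10 mg/kg. Plasma was sampled through jugular vein cannulation. Drug levels were measured by liquid–liquid extraction followed by LC–MS.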

[14] = biological target: Calcium/calmodulin-dependent protein kinase type IV (Homo sapiens, UniProt Q16566); test: Inhibition of CAMK4 (unknown origin)
[15] = biological target: Mast/stem cell growth factor receptor Kit (Homo sapiens, UniProt P10721); test: Inhibition of c-Kit (unknown origin)
[16] = biological target: T1, Receptor-type tyrosine-protein kinase FLT3; test: Inhibition of FLT3 phosphorylation in human MV4-11 cells after 20 hrs by Western blotting analysis; type: cell-based
K562 = test: Cytotoxicity against human K562 cells assessed as growth inhibition after 72 hrs by MTT assay; details: K562, 72 h
U-937 = test: Cytotoxicity against human U937 cells assessed as growth inhibition after 72 hrs by MTT assay; details: U-937, 72 h
[17] = biological target: Serine/threonine-protein kinase PAK 2 (Homo sapiens, UniProt Q13177); test: Inhibition of PAK2 (unknown origin)
[18] = biological target: Serine/threonine-protein kinase/endoribonuclease IRE1 (Homo sapiens, UniProt O75460); test: Inhibition of ERN1 (unknown origin)
MV4-11 [19] = test: Induction of apoptosis in human MV4-11 cells assessed as early apoptotic cells at 0.1 uM after 24 hrs by annexin V-FITC/propidium iodide staining-based FACS flow cytometric analysis (reference value: 1.61%); type: functional
[20] = biological target: RAF proto-oncogene serine/threonine-protein kinase (Homo sapiens, UniProt P04049); test: Inhibition of c-RAF (unknown origin)
SK-OV-3 = test: Cytotoxicity against human SKOV3 cells assessed as growth inhibition after 72 hrs by MTT assay; details: SK-OV-3, 72 h
[21] = Apparent half life in Sprague-Dawley rat at 10 mg/kg/day, po; type: ADME, organism-based; set-up: route oral; details: in vivo, read-out: t1/2(app) (converted)

Calcium/calmodulin-dependent protein kinase type IV, sequence (Q16566 whole entry): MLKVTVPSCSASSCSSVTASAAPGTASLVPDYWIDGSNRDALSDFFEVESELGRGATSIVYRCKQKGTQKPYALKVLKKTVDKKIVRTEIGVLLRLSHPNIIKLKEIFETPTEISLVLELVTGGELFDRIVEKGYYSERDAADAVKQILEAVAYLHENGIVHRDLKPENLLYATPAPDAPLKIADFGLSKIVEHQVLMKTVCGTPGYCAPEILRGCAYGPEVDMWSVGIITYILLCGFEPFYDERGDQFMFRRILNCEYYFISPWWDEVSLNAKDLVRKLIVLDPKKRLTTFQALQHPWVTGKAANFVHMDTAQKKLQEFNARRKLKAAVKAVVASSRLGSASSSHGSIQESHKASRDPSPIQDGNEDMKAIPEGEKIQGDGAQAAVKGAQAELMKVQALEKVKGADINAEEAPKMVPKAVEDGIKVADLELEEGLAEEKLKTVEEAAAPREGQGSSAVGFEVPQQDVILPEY
Fibroblast growth factor receptor 2, sequence (P21802 whole entry): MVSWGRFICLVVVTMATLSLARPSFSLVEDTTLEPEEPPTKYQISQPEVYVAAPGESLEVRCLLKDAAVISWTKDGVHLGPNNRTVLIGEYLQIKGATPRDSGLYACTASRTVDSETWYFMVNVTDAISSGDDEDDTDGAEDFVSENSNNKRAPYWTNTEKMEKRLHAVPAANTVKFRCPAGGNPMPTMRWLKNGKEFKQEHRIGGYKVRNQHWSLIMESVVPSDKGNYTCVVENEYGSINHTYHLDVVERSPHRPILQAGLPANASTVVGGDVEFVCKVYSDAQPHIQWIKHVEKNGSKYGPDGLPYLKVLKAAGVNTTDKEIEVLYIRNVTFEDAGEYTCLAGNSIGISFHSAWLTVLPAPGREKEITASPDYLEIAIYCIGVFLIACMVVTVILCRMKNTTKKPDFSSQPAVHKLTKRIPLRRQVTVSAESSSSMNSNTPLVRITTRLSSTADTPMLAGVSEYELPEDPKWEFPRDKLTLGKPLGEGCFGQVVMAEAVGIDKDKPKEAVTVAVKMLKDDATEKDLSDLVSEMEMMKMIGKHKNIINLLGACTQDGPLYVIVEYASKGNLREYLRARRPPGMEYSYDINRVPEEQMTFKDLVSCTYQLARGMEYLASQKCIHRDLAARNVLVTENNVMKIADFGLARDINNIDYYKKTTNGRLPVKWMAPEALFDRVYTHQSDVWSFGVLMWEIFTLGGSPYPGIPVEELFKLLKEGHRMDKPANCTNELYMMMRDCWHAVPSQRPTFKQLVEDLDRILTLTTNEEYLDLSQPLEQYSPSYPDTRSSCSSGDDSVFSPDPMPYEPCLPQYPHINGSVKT
Megakaryocyte-associated tyrosine-protein kinase, sequence (P42679 whole entry): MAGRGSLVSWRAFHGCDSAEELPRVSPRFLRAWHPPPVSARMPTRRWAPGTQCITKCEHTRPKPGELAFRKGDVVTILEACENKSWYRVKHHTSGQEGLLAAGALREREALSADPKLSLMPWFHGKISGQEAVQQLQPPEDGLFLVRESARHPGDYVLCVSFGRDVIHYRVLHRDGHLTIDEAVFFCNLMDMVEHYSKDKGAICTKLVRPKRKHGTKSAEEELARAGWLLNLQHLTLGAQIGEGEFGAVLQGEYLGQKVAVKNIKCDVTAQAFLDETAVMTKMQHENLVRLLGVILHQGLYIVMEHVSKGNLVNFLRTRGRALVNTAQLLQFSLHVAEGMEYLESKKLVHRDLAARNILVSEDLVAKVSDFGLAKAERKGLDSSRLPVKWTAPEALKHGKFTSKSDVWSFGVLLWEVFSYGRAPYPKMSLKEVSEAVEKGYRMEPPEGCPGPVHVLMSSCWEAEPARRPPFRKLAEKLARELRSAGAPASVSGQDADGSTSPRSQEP
Serine/threonine-protein kinase Chk1, sequence (O14757 whole entry): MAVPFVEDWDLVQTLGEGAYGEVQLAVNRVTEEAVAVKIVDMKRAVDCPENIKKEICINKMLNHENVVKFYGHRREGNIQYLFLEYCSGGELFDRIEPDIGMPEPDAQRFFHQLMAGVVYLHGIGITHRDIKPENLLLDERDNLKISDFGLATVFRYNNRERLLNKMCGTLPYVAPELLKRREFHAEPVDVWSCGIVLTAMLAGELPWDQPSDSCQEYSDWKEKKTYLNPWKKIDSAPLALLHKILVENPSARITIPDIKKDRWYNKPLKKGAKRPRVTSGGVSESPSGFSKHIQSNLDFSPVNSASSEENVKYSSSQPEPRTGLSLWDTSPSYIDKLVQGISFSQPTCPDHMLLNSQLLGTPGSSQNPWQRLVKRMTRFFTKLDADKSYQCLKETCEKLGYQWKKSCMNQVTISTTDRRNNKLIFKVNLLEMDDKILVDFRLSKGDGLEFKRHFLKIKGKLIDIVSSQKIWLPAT
Mast/stem cell growth factor receptor Kit, sequence (P10721 whole entry): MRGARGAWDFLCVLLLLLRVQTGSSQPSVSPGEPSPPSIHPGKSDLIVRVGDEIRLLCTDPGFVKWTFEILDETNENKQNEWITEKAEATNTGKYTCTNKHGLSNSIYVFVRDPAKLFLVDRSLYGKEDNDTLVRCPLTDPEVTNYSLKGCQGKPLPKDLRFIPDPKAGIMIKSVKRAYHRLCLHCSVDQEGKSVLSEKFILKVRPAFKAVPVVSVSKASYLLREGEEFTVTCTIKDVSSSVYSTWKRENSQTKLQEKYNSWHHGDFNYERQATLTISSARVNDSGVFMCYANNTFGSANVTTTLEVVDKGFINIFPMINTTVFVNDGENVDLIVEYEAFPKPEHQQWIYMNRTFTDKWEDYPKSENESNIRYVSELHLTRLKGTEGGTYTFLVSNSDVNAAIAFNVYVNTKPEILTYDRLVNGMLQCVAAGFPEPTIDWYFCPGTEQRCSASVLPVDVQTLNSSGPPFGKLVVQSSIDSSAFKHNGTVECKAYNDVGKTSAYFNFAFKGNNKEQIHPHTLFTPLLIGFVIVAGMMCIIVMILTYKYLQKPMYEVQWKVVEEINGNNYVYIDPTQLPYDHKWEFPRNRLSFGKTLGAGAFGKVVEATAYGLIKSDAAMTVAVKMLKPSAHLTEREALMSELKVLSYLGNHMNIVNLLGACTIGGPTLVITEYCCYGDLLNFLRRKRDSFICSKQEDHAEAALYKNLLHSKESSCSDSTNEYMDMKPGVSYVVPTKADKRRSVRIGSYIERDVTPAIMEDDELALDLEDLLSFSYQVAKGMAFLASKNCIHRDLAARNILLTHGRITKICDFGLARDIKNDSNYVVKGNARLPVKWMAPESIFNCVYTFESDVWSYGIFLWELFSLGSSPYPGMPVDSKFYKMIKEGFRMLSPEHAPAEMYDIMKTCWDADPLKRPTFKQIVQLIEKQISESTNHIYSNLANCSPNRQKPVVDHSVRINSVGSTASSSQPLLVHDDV
Serine/threonine-protein kinase PAK 2, sequence (Q13177 whole entry): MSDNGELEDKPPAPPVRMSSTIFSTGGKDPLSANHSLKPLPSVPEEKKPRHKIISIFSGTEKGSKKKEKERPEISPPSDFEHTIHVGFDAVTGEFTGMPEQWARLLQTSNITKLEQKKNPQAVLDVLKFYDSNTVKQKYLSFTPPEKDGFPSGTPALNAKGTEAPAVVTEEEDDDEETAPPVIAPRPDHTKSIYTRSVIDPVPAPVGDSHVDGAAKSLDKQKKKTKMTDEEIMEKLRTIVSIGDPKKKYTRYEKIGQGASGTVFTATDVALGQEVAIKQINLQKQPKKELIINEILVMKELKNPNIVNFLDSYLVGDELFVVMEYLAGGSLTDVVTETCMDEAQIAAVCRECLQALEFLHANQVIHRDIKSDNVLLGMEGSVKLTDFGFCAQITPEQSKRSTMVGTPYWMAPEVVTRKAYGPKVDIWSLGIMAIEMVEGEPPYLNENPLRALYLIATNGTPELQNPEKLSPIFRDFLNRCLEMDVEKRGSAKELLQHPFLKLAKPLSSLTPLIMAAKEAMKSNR
Serine/threonine-protein kinase/endoribonuclease IRE1, sequence (O75460 whole entry): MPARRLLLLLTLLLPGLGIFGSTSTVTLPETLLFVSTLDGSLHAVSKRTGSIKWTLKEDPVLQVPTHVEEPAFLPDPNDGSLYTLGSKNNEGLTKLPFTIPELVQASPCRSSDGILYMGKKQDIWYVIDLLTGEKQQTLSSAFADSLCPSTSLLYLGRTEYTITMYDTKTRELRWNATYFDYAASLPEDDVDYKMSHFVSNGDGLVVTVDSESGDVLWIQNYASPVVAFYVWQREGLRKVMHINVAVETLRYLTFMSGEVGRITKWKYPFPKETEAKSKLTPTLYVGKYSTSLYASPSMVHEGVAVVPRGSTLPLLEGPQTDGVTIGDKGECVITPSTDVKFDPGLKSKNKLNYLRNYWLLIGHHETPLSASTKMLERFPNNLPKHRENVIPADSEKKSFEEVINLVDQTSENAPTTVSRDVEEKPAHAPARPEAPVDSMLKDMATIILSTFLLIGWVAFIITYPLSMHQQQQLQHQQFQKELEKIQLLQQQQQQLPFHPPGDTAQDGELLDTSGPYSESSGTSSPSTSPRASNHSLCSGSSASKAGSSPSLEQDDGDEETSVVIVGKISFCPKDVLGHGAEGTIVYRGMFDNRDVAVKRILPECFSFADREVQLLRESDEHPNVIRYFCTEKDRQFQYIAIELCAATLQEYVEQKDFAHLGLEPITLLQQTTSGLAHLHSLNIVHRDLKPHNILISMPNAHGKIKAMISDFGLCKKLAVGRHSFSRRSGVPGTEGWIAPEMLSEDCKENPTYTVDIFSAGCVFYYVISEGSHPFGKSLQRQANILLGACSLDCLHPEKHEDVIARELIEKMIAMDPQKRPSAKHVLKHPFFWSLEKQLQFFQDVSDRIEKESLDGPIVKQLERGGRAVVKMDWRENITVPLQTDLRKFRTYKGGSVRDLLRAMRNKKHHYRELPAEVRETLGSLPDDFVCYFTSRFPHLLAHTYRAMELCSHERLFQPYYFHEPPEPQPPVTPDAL

In the case of `O=C(Nc1ccc(Oc2ncnc3[nH]ncc23)cc1)Nc1ccc(Cl)c(C(F)(F)F)c1`, the IC50 (Raji) is reported as > 10 µM, the IC50 (SMMC-7721) is reported as > 10 µM and the Activity (Mus musculus) is reported as “Non-toxic”. The IC50 (HL-60) was > 10 µM, the IC50 [1] was 0.039 µM and the IC50 [2] was 0.001 µM. The IC50 [3] was > 10 µM, the IC50 [4] was > 10 µM and the IC50 [5] was > 10 µM. For the same molecule, the Activity (MV4-11 [6]) was 5.88%, the Activity (MV4-11 [7]) was 7.11% and the IC50 [8] was 1.81 µM. The IC50 [9] was > 10 µM, the IC50 [10] was > 10 µM and the Activity (MV4-11 [11]) was 5.5%. The IC50 [12] was > 10 µM, the bioavailability [13] was 66.7% and the IC50 [14] was > 10 µM. The IC50 [15] was 0.507 µM, the IC50 [16] was 0.003 µM and the IC50 (K562) was > 10 µM. For the same molecule, the IC50 (U-937) was > 10 µM, the IC50 [17] was > 10 µM and the IC50 [18] was > 10 µM. The Activity (MV4-11 [19]) was 9.96%, the IC50 [20] was 0.072 µM and the IC50 (SK-OV-3) was > 10 µM. For the same molecule, the half-life [21] was 12.6 h.
